# Publication PMC11564230 (Clinical Drug Investigation, 2024)
# Assays:
# [1] = Clinical single-dose pharmacokinetics of semaglutide in plasma; format: in vivo, human; settings: T2DM, single s.c. dose 0.5 mg semaglutide
# In short: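 Same crossover design in T2DM adults: single s.c. dose of 1 mg/mL (243 nmol/mL) product, 6–9 week washout. EDTA plasma drawn pre-dose to 840 h (35 days), kept on ice 10 min, spun 1500g 10 min 4 °C, stored −20 °C. Measured by validated LC-MS/MS. Log-transformed Cmax analysed by linear normal model with treatment, period and participant as fixed effects.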
# [2] = Safety in the clinical study; format: in vivo, human; settings: for AEs of severity Mild, % / AEs of severity Moderate, % / AEs of severity Severe, % / AEs with outcome Recovered/resolved, % / AEs with outcome Recovering/resolving, % / AEs with relationship to study product Possible, % / AEs with relationship to study product Probable, % / AEs with relationship to study product Unlikely, % / Decreased appetite, % / Gastrointestinal disorders (SOC), % / General disorders and administration site conditions (SOC), % / Headache, % / Metabolism and nutrition disorders (SOC), % / Nausea, % / Nervous system disorders (SOC), % / Serious AEs, % / Vomiting, % / Treatment emergent AEs, %: percent of individuals; for Overall tolerability in the clinical study: T2DM
# In short: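 Adverse events and hypoglycaemia recorded continuously; treatment-emergent if from dosing to 35 days post-dose. Hypoglycaemia was BG-confirmed (BG < 2.8 mmol/L, i.e. PG < 3.1 mmol/L) or severe (needing assistance). Antibody samples taken pre-dose and at days 14, 28 and 35; validated assays. Anti-icodec-positive samples tested for human insulin cross-reactivity. Descriptive statistics.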
# [3] = insulin-naïve T2DM, phase 3 ONWARDS 1 and 3; cited from earlier work
# [4] = Clinical single-dose pharmacokinetics of insulin icodec in serum; format: in vivo, human; settings: T2DM, single s.c. dose 175 U icodec
# In short: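 T2DM adults (18–64 y, metformin ± one OAD, 80–120 kg, HbA1c 6.0–8.5%) in a randomised, double-blind, three-period crossover. Single s.c. dose of 700 U/mL product; washout 6–9 weeks. Serum sampled pre-dose to 840 h, clotted 30 min at RT, spun 1500g 10 min 4 °C, stored −20 °C; validated LOCI. Log Cmax fitted by linear model (treatment, period, participant fixed); tmax descriptive.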
# [5] = number of events, treatment emergent
compound,measurement,setting,value
"CC[C@H](C)[C@H](NC(=O)[C@H](Cc1ccccc1)NC(=O)[C@H](CCC(=O)O)NC(=O)[C@H](CCCCNC(=O)COCCOCCNC(=O)COCCOCCNC(=O)CC[C@H](NC(=O)CCCCCCCCCCCCCCCCC(=O)O)C(=O)O)NC(=O)[C@H](C)NC(=O)[C@H](C)NC(=O)[C@H](CCC(N)=O)NC(=O)CNC(=O)[C@H](CCC(=O)O)NC(=O)[C@H](CC(C)C)NC(=O)[C@H](Cc1ccc(O)cc1)NC(=O)[C@H](CO)NC(=O)[C@H](CO)NC(=O)[C@@H](NC(=O)[C@H](CC(=O)O)NC(=O)[C@H](CO)NC(=O)[C@@H](NC(=O)[C@H](Cc1ccccc1)NC(=O)[C@@H](NC(=O)CNC(=O)[C@H](CCC(=O)O)NC(=O)C(C)(C)NC(=O)[C@@H](N)Cc1cnc[nH]1)[C@@H](C)O)[C@@H](C)O)C(C)C)C(=O)N[C@@H](C)C(=O)N[C@@H](Cc1c[nH]c2ccccc12)C(=O)N[C@@H](CC(C)C)C(=O)N[C@H](C(=O)N[C@@H](CCCNC(=N)N)C(=O)NCC(=O)N[C@@H](CCCNC(=N)N)C(=O)NCC(=O)O)C(C)C [Semaglutide, semaglutide]","Maximum concentration after single dose (Cmax,SD,Semaglutide), LS mean","[1]; plasma, LS mean, N 30/28",8 nM
same,"Median time to maximum semaglutide concentration after single dose (tmax,SD,Semaglutide)",[1]; median,84 h
same,Participants positive for anti-semaglutide antibodies,[2]; assessed following IcoSema administration,No participants were positive
same,"AEs of severity Mild, %",[2]; treatment emergent,(57.1) %
same,"AEs of severity Moderate, %",[2]; treatment emergent,(17.9) %
same,"AEs of severity Severe, %",[2]; treatment emergent,(0.0) %
same,"AEs with outcome Recovered/resolved, %",[2]; treatment emergent,(60.7) %
same,"AEs with outcome Recovering/resolving, %",[2]; treatment emergent,(0.0) %
same,"AEs with relationship to study product Possible, %",[2]; treatment emergent,(28.6) %
same,"AEs with relationship to study product Probable, %",[2]; treatment emergent,(42.9) %
same,"AEs with relationship to study product Unlikely, %",[2]; treatment emergent,(21.4) %
same,"Decreased appetite, %",[2]; treatment emergent,(17.9) %
same,"Gastrointestinal disorders (SOC), %",[2]; treatment emergent,(42.9) %
same,"General disorders and administration site conditions (SOC), %",[2]; treatment emergent,(14.3) %
same,"Headache, %",[2]; treatment emergent,(7.1) %
same,"Metabolism and nutrition disorders (SOC), %",[2]; treatment emergent,(21.4) %
same,"Nausea, %",[2]; treatment emergent,(21.4) %
same,"Nervous system disorders (SOC), %",[2]; treatment emergent,(17.9) %
same,"Serious AEs, %",[2]; treatment emergent,(0.0) %
same,"Vomiting, %",[2]; treatment emergent,(7.1) %
same,"Treatment emergent AEs, %",[2]; until 35 days after dosing,(60.7) %
same,Overall tolerability in the clinical study,[2]; single s.c. dose,well-tolerated
insulin degludec,Rate of clinically significant or severe hypoglycaemia,[3],< 1 episode per patient-year of exposure
insulin icodec,"Maximum concentration after single dose (Cmax,SD,Icodec), LS mean","[4]; serum, LS mean, N 30/28",95 nM
same,"Median time to maximum icodec concentration after single dose (tmax,SD,Icodec)",[4]; median,24 h
same,Treatment-emergent BG confirmed hypoglycaemic episodes,"[2]; BG < 2.8 mmol/L, PG < 3.1 mmol/L, single s.c. dose, until 35 days after dose",three
same,Participants positive for anti-icodec antibodies at least once during the study,[2]; assessed following IcoSema and icodec administration,13 participants
same,"AEs of severity Mild, E",[2]; [5],23
same,"AEs of severity Moderate, E",[2]; [5],6
same,"AEs of severity Severe, E",[2]; [5],1
same,"AEs with outcome Recovered/resolved, E",[2]; [5],30
same,"AEs with outcome Recovering/resolving, E",[2]; [5],0
same,"AEs with relationship to study product Possible, E",[2]; [5],14
same,"AEs with relationship to study product Probable, E",[2]; [5],4
same,"AEs with relationship to study product Unlikely, E",[2]; [5],12
same,"Decreased appetite, E",[2]; [5],3
same,"Gastrointestinal disorders (SOC), E",[2]; [5],5
same,"General disorders and administration site conditions (SOC), E",[2]; [5],2
same,"Headache, E",[2]; [5],5
same,"Metabolism and nutrition disorders (SOC), E",[2]; [5],3
same,"Nausea, E",[2]; [5],0
same,"Nervous system disorders (SOC), E",[2]; [5],5
same,"Serious AEs, E",[2]; [5],1
same,"Vomiting, E",[2]; [5],0
same,"Treatment emergent AEs, E","[2]; number of events, until 35 days after dosing",30
same,Participants positive for anti-icodec antibodies cross-reacting to human insulin at least once,[2]; of the anti-icodec antibody positive participants,12 participants
same,"AEs of severity Mild, %",[2]; treatment emergent,(42.9) %
same,"AEs of severity Moderate, %",[2]; treatment emergent,(17.9) %
same,"AEs of severity Severe, %",[2]; treatment emergent,(3.6) %
same,"AEs with outcome Recovered/resolved, %",[2]; treatment emergent,(53.6) %
same,"AEs with outcome Recovering/resolving, %",[2]; treatment emergent,(0.0) %
same,"AEs with relationship to study product Possible, %",[2]; treatment emergent,(28.6) %
same,"AEs with relationship to study product Probable, %",[2]; treatment emergent,(10.7) %
same,"AEs with relationship to study product Unlikely, %",[2]; treatment emergent,(32.1) %
same,"Decreased appetite, %",[2]; treatment emergent,(10.7) %
same,"Gastrointestinal disorders (SOC), %",[2]; treatment emergent,(14.3) %
same,"General disorders and administration site conditions (SOC), %",[2]; treatment emergent,(7.1) %
same,"Headache, %",[2]; treatment emergent,(14.3) %
same,"Metabolism and nutrition disorders (SOC), %",[2]; treatment emergent,(10.7) %
same,"Nausea, %",[2]; treatment emergent,(0.0) %
same,"Nervous system disorders (SOC), %",[2]; treatment emergent,(14.3) %
same,"Serious AEs, %",[2]; treatment emergent,(3.6) %
same,"Vomiting, %",[2]; treatment emergent,(0.0) %
same,"Treatment emergent AEs, %",[2]; until 35 days after dosing,(53.6) %
same,Overall tolerability in the clinical study,[2]; single s.c. dose,well-tolerated
same,Rate of clinically significant or severe hypoglycaemia,[3],< 1 episode per patient-year of exposure
